Data on 16 compounds can be found in ChEMBL document CHEMBL1127048, “A potent new class of kappa-receptor agonist: 4-substituted 1-(arylacetyl)-2-[(dialkylamino)methyl]piperazines” (J Med Chem, 1993).

The subject of test [1] is Mus musculus. The test can be described thus: In vivo antinociceptive activity was determined using mouse acetylcholine induced abdominal constriction test following subcutaneous administration; range (0.015-0.037). In kind it is functional. The conditions noted are these: Abdomen, sc. A digest of the protocol: (§1)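 Mice given compound by subcutaneous injection, then challenged with acetylcholine to induce abdominal constrictions. Antinociceptive ED50 determined in mg/kg sc, with a bracketed range reported alongside.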

The subject of test [2] is Mus musculus. As to the kind of experiment: In vivo antinociceptive activity was determined using mouse acetylcholine induced abdominal constriction test following subcutaneous administration. In kind it is functional. The conditions noted are these: Abdomen, sc. A digest of the protocol:
as §1

The test system of test [3] is Mus musculus. The test can be described thus: In vivo antinociceptive activity was determined using mouse acetylcholine induced abdominal constriction test following subcutaneous administration; range (0.20-1.09). In kind it is functional. The conditions noted are these: Abdomen, sc. In short, it runs like this: as §1
Test [4] deals with Mus musculus. As to the kind of experiment: In vivo antinociceptive activity was determined using mouse acetylcholine induced abdominal constriction test following subcutaneous administration; range (0.12-0.48). In kind it is functional. The settings on record: Abdomen, sc. A digest of the protocol:
as §1

Test [5] deals with Mus musculus. The test can be described thus: In vivo antinociceptive activity was determined using mouse acetylcholine induced abdominal constriction test following subcutaneous administration; range (0.000033-0.000241). Format: functional. The settings on record: Abdomen, sc. In short, it runs like this:
as §1

Test [6] relates to Mus musculus. As to the kind of experiment: In vivo antinociceptive activity was determined using mouse acetylcholine induced abdominal constriction test following subcutaneous administration; range (0.03-0.08). Format: functional. The conditions noted are these: Abdomen, sc. In short, it runs like this: as §1
The test system of test [7] is Mus musculus. The test can be described thus: In vivo antinociceptive activity was determined using mouse acetylcholine induced abdominal constriction test following subcutaneous administration; range (0.04-0.15). In kind it is functional. The settings on record: Abdomen, sc. A digest of the protocol:
as §1

Test [8] is filed under the species Rattus norvegicus. As to the kind of experiment: Agonistic/Antagonistic activity in rat vas deferens (RVD) at 10e-5 M; not active. In kind it is functional.
A short description of test [9]: In vitro agonist activity at kappa opioid receptor in rabbit vas deferens.
Test [10] deals with Mus musculus. As to the kind of experiment: In vivo antinociceptive activity was determined using mouse acetylcholine induced abdominal constriction test following subcutaneous administration; range (0.0003-0.002). In kind it is functional. The conditions noted are these: Abdomen, sc. A digest of the protocol:
as §1

Test [11] relates to Mus musculus. The test can be described thus: In vivo antinociceptive activity was determined using mouse acetylcholine induced abdominal constriction test following subcutaneous administration; range (0.059-0.173). In kind it is functional. The settings on record: Abdomen, sc. In short, it runs like this: as §1
For test [12], the system named is Mus musculus. The test can be described thus: In vivo antinociceptive activity was determined using mouse acetylcholine induced abdominal constriction test following subcutaneous administration; range (0.002-0.007). The conditions noted are these: Abdomen, sc. Format: functional. A digest of the protocol: as §1
Test [13] has as its system Mus musculus. As to the kind of experiment: In vivo antinociceptive activity was determined using mouse acetylcholine induced abdominal constriction test following subcutaneous administration; range (0.024-0.066). Format: functional. The settings on record: Abdomen, sc. A digest of the protocol: as §1
For test [14], the system named is Mus musculus. As to the kind of experiment: In vivo antinociceptive activity was determined using mouse acetylcholine induced abdominal constriction test following subcutaneous administration; range (0.00012-0.00045). Format: functional. The settings on record: Abdomen, sc. In short, it runs like this: as §1
For test [15], the system named is Rattus norvegicus. As to the kind of experiment: In vivo antinociceptive activity was determined using rat paw pressure test following subcutaneous administration; range (0.00058-0.0014). Format: functional. The settings on record: sc.
For test [16], the system named is Mus musculus. The test can be described thus: In vivo antinociceptive activity was determined using mouse acetylcholine induced abdominal constriction test following oral administration; range (0.005-0.035). Format: functional. The conditions noted are these: Abdomen.
The test system of test [17] is Mus musculus. The test can be described thus: In vivo antinociceptive activity was determined using mouse acetylcholine induced abdominal constriction test following subcutaneous administration; range (0.00027-0.00086). Format: functional. The conditions noted are these: Abdomen, sc. In short, it runs like this:
as §1

The target in another test is Mu-type opioid receptor (Rattus norvegicus, UniProt P33535). The test can be described thus: In vitro inhibitory activity against mu specific tissue of rat vas deferens. In kind it is functional, tissue-based.
In test [18] the target is Kappa-type opioid receptor (Homo sapiens) (UniProt P41145). The conditions noted are these: Oryctolagus cuniculus; Vas deferens.
In test [19] the test system is Mus musculus. As to the kind of experiment: In vivo antinociceptive activity was determined using mouse acetylcholine induced abdominal constriction test following subcutaneous administration; range (0.012-0.032). In kind it is functional. The conditions noted are these: Abdomen, sc. A digest of the protocol: as §1
For test [20], the system named is Mus musculus. As to the kind of experiment: In vivo antinociceptive activity was determined using mouse acetylcholine induced abdominal constriction test following subcutaneous administration; range (0.01-0.02). In kind it is functional. The conditions noted are these: Abdomen, sc. In short, it runs like this:
as §1

In test [21] the test system is Mus musculus. The test can be described thus: In vivo antinociceptive activity was determined using mouse acetylcholine induced abdominal constriction test following subcutaneous administration; range (0.007-0.018). The conditions noted are these: Abdomen, sc. In kind it is functional. In short, it runs like this: as §1

Kappa-type opioid receptor (Homo sapiens), sequence (P41145 whole entry): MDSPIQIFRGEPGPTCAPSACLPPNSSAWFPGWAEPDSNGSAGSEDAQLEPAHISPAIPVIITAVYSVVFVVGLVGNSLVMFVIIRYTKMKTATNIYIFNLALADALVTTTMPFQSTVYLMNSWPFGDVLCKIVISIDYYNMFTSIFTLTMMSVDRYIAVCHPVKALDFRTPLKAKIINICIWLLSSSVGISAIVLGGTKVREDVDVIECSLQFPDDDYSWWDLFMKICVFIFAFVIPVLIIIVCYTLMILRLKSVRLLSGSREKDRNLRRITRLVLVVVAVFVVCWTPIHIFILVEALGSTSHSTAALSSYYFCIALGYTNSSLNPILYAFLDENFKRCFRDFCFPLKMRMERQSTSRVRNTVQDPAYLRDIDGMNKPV
Mu-type opioid receptor, sequence (P33535 whole entry): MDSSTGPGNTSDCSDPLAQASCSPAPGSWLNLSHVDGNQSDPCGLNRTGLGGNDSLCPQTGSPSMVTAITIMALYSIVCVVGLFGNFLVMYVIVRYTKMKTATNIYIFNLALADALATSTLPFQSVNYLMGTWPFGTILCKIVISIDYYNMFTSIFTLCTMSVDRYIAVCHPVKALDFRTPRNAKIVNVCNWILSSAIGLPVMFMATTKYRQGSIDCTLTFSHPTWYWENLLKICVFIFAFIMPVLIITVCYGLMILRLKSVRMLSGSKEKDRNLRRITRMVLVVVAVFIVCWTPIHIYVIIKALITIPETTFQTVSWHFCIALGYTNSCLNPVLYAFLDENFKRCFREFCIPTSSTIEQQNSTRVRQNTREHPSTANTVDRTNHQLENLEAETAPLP

As a reminder, the ED50 is the dose at which the effect has come halfway, by size or by number of responders. Low readings indicate greater potency, high ones weaker potency. On to `COC(=O)N1CCN(C(=O)Cc2ccc(Cl)c(Cl)c2)C(CN2CCC(=O)C2)C1` (stereo not drawn), for which, in the test with Mus musculus [1], the median effective dose (ED50) is 23 µg/kg. For the compound `CN1CC[C@]23c4c5ccc(O)c4O[C@H]2[C@@H](O)C=C[C@H]3[C@H]1C5` [MORPHINE], in the test on Mus musculus [2], the ED50 is 470 µg/kg. Turning to `CCCOC(=O)N1CCN(C(=O)Cc2ccc(Cl)c(Cl)c2)C(CN2CCCC2)C1` (stereo not drawn), the median effective dose (ED50) in the test with Mus musculus [2] amounted to 680 µg/kg. The ED50 values of the last two compounds are within 1.5-fold of each other. `CCCC(=O)N1CCN(C(=O)Cc2ccc(Cl)c(Cl)c2)C(CN2CCCC2)C1` (stereo not drawn): the ED50 in the test with Mus musculus [3] worked out at 410 µg/kg. On to `O=CN1CCN(C(=O)Cc2ccc(Cl)c(Cl)c2)C(CN2CCCC2)C1` (stereo not drawn), for which the 50% effect level in the test on Mus musculus [4] (ED50) was put at a dose of 230 µg/kg. On to `COC(=O)N1CCN(C(=O)Cc2ccc(Cl)c(Cl)c2)C(CN2CC=CCC2)C1` (stereo not drawn), for which it took a dose of 0.096 µg/kg to reach the 50% effect level in the test on Mus musculus [5] (ED50). As for `CCC(=O)N1CCN(C(=O)Cc2ccc(Cl)c(Cl)c2)C(CN2CCCC2)C1` (stereo not drawn), the 50% effect level in the test on Mus musculus [6] (ED50) was put at a dose of 50 µg/kg. By IC50 is commonly meant the point on the concentration scale where inhibition reaches its midpoint. For the compound `CC(=O)N1CCN(C(=O)Cc2ccc(Cl)c(Cl)c2)C(CN2CCCC2)C1` (stereo not drawn), it took a dose of 80 µg/kg to reach the 50% effect level in the test with Mus musculus [7] (ED50). The IC50 entry in the test filed under Rattus norvegicus [8] is “Not Active”. In [9], `O=C(Cc1ccc(Cl)c(Cl)c1)N1CCC2(CC1CN1CCCC1)OCCO2` (stereo not drawn) displayed an IC50 of 0.1 nM. In the test on Mus musculus [10], this compound came in with an ED50 of 1 µg/kg. Regarding `COC(=O)/C=C1\CCN(CC2CN(C(=O)OC)CCN2C(=O)Cc2ccc(Cl)c(Cl)c2)C1` (stereo not drawn), the ED50 in the test with Mus musculus [11] was determined as 100 µg/kg. Consider `COC(=O)/C=C1/CCN(CC2CN(C(=O)OC)CCN2C(=O)Cc2ccc(Cl)c(Cl)c2)C1` (stereo not drawn), for which the ED50 in the test on Mus musculus [12] came out at 4 µg/kg. In the test with Mus musculus [13], `COC(=O)N1CCN(C(=O)Cc2ccc(Cl)c(Cl)c2)C(CN2CCC(O)C2)C1` (stereo not drawn) returned an ED50 of 44 µg/kg.

What is called pKB is −log10 of the KB, conventionally taken in molar units. Higher therefore signals a small KB. Turning to `COC(=O)N1CCN(C(=O)Cc2ccc(Cl)c(Cl)c2)C(CN2CCCC2)C1` (stereo not drawn), the ED50 in the test with Mus musculus [14] is 0.25 µg/kg; in the test on Rattus norvegicus [15] it was 0.93 µg/kg; with Mus musculus [16], 12 µg/kg; in the test on Mus musculus [17], 0.52 µg/kg. In addition, the IC50 on Mu-type opioid receptor was more than 10000 nM. Moreover, the pKB in test [18] was 7.7. `C=CC(=O)N1CCN(C(=O)Cc2ccc(Cl)c(Cl)c2)C(CN2CCCC2)C1` (stereo not drawn): in the test with Mus musculus [19], it took a dose of 20 µg/kg to reach the 50% effect level (ED50). On to `COC(=O)N1CCN(C(=O)Cc2ccc(Cl)c(Cl)c2)C(CN(C)C)C1` (stereo not drawn), for which the 50% effect level with Mus musculus [20] (ED50) was put at a dose of 16 µg/kg. For `CCOC(=O)N1CCN(C(=O)Cc2ccc(Cl)c(Cl)c2)C(CN2CCCC2)C1` (stereo not drawn), the median effective dose (ED50) in the test with Mus musculus [21] is 10 µg/kg.
